Test results reported in article PMC9380797 (Indian Journal of Nuclear Medicine : IJNM : The Official …, 2022).

How the values were obtained:
[1] = Partition coefficient measurement log Po/w; assay type: physicochemical
[2] = Plasma protein binding of the radio-complex; assay type: in vitro ADME; settings: rat plasma, 37°C up to 1 hr
Outline: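 Pellet re-suspended in 5% TCA and re-centrifuged. Precipitate and supernatant counted in a well-type gamma counter; binding given as protein-bound percent of total activity.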

[3] = Stability of the radio-complex with pH and time at room temperature; assay type: physicochemical
Outline: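 Labelling: 7.4 MBq pertechnetate added to 20 µg test compound (10% ethanol) with 40 µg SnCl2·2H2O, pH 7, 10 min at room temperature in the dark. pH varied from 2 to 10 and room-temperature stability followed over time. Purity by ITLC: acetone (free pertechnetate) and pyridine:acetic acid:water 3:5:1.5 (hydrolysed fraction); strips counted with a gamma probe. Triplicates, one-way ANOVA.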

[4] = Paper electrophoresis; assay type: physicochemical; settings: 300V, 1 h
Outline: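 Radio-complex spotted at the central point of Whatman No. 1 paper, with sodium phosphate buffer as the mobile phase. Strip dried after the run and activity along it counted in a well-type gamma scintillation […]; the direction of migration indicates charge.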

[5] = Blood pharmacokinetics after intravenous administration; assay type: in vivo, rat; settings: rats, i.v.
Outline: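 Male Sprague Dawley rats (200–250 g) given 200 µCi of Tc-99m-labelled test compound via a penile vein. Blood drawn from the ocular vein at intervals over 0–120 min and counted in a well-type scintillation counter, expressed as counts per ml of blood. Peak times read from the activity–time curve.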

[6] = Bio-distribution in normal control rats; assay type: in vivo, rat; settings: for ID/g Bladder / ID/g Bone / ID/g Brain / ID/g Heart / ID/g Kidney / ID/g Large intestine / ID/g Liver / ID/g Lung / ID/g Muscle / ID/g Prostate / ID/g Small intestine / ID/g Spleen / ID/g Stomach / ID/g Thyroid: normal control rats; for percent-specific uptake in the prostate: normal healthy rats
Outline: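 Healthy adult male Sprague Dawley rats (6–7 weeks, 200–250 g) given 200 µCi of Tc-99m-labelled test compound intravenously via a penile vein. Animals sacrificed at several post-injection times (1, 2, 4 and 6 h). Organs excised, weighed and counted in a well scintillation counter. %ID/g calculated against a standard of the injected dose. n=3, mean ± SD, ANOVA.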

[7] = Bio-distribution in MNU + TP treated rats; assay type: in vivo, rat; settings: for percent-specific uptake in the prostate: MNU + TP treated (carcinogen-induced) rats; for ID/g Bladder / ID/g Bone / ID/g Brain / ID/g Heart / ID/g Kidney / ID/g Large intestine / ID/g Liver / ID/g Lung / ID/g Muscle / ID/g Prostate / ID/g Small intestine / ID/g Spleen / ID/g Stomach / ID/g Thyroid: MNU + TP treated rats

## Tc-99m-17-oxo-17a-aza-D-homo-5-androsten-3 β-ylphenoxyacetate [Tc-99m-17a-aza steroid]
[1]
  Log Po/w: 0.118 ± 0.045
[2]
  Plasma protein binding: 86.23 ± 7.08%
[3]; pH 2
  percent radiochemical purity: 92.72%
[3]; pH 4
  percent radiochemical purity: 97.24%
[3]; pH 10
  percent radiochemical yield: 86.84%
[4]
  charge of the radio-complex: neutral
[5]
  time of first peak in blood: 50 s
  time of second peak in blood: 50 min
[6]; First h
  ID/g Bladder: 1.758±0.706 ID/g
  ID/g Bone: 1.77±0.14 ID/g
  ID/g Brain: 0.217±0.065 ID/g
  ID/g Heart: 0.416±0.005 ID/g
  ID/g Kidney: 7.476±1.300 ID/g
  ID/g Large intestine: 0.654±0.294 ID/g
  ID/g Liver: 4.44±0.836 ID/g
  ID/g Lung: 3.145±0.465 ID/g
  ID/g Muscle: 0.337±0.003 ID/g
  ID/g Prostate: 0.303±0.017 ID/g
  ID/g Small intestine: 0.639±0.277 ID/g
  ID/g Spleen: 4.002±0.245 ID/g
  ID/g Stomach: 0.124±0.065 ID/g
  ID/g Thyroid: 0.35±0.053 ID/g
[6]; Fourth h
  ID/g Bladder: 1.121±0.896 ID/g
  ID/g Bone: 0.163±0.011 ID/g
  ID/g Brain: 0.133±0.027 ID/g
  ID/g Heart: 0.535±0.274 ID/g
  ID/g Kidney: 13.726±2.948 ID/g
  ID/g Large intestine: 0.635±0.079 ID/g
  ID/g Liver: 9.423±1.188 ID/g
  ID/g Lung: 3.354±2.237 ID/g
  ID/g Muscle: 0.126±0.015 ID/g
  ID/g Prostate: 0.298±0.079 ID/g
  ID/g Small intestine: 0.659±0.150 ID/g
  ID/g Spleen: 8.33±1.334 ID/g
  ID/g Stomach: 0.094±0.045 ID/g
  ID/g Thyroid: 0.422±0.095 ID/g
[6]; Second h
  ID/g Bladder: 1.71±0.550 ID/g
  ID/g Bone: 0.694±0.077 ID/g
  ID/g Brain: 0.064±0.005 ID/g
  ID/g Heart: 0.547±0.065 ID/g
  ID/g Kidney: 9.093±0.897 ID/g
  ID/g Large intestine: 0.691±0.178 ID/g
  ID/g Liver: 5.293±1.504 ID/g
  ID/g Lung: 7.207±4.919 ID/g
  ID/g Muscle: 0.462±0.241 ID/g
  ID/g Prostate: 0.518±0.133 ID/g
  ID/g Small intestine: 1.276±0.526 ID/g
  ID/g Spleen: 5.816±0.886 ID/g
  ID/g Stomach: 0.101±0.042 ID/g
  ID/g Thyroid: 0.512±0.106 ID/g
[6]; Sixth h
  ID/g Bladder: 1.840±0.724 ID/g
  ID/g Bone: 0.59±0.085 ID/g
  ID/g Brain: 0.096±0.074 ID/g
  ID/g Heart: 0.557±0.061 ID/g
  ID/g Kidney: 15.403±2.545 ID/g
  ID/g Large intestine: 0.915±0.186 ID/g
  ID/g Liver: 13.303±1.618 ID/g
  ID/g Lung: 4.292±1.191 ID/g
  ID/g Muscle: 0.160±0.06 ID/g
  ID/g Prostate: 0.269±0.182 ID/g
  ID/g Small intestine: 0.944±0.074 ID/g
  ID/g Spleen: 9.04±1.165 ID/g
  ID/g Stomach: 0.091±0.013 ID/g
  ID/g Thyroid: 0.031±0.007 ID/g
[6]; 1 h after administration
  percent-specific uptake in the prostate: 0.303%
[6]; 2 h after administration
  percent-specific uptake in the prostate: 0.518%
[6]; 4 h after administration
  percent-specific uptake in the prostate: 0.298%
[6]; 6 h after administration
  percent-specific uptake in the prostate: 0.269%
[7]; 1 h after administration
  percent-specific uptake in the prostate: 0.913%
[7]; 2 h after administration
  percent-specific uptake in the prostate: 0.825%
[7]; 4 h after administration
  percent-specific uptake in the prostate: 0.857%
[7]; 6 h after administration
  percent-specific uptake in the prostate: 0.673%
[7]; First h
  ID/g Bladder: 1.465±0.175 ID/g
  ID/g Bone: 0.437±0.237 ID/g
  ID/g Brain: 0.139±0.124 ID/g
  ID/g Heart: 0.045±0.036 ID/g
  ID/g Kidney: 6.283±0.746 ID/g
  ID/g Large intestine: 0.264±0.121 ID/g
  ID/g Liver: 3.48±0.676 ID/g
  ID/g Lung: 2.903±0.553 ID/g
  ID/g Muscle: 0.097±0.075 ID/g
  ID/g Prostate: 0.913±0.172 ID/g
  ID/g Small intestine: 0.482±0.554 ID/g
  ID/g Spleen: 3.873±0.600 ID/g
  ID/g Stomach: 0.142±0.038 ID/g
  ID/g Thyroid: 0.356±0.163 ID/g
[7]; Fourth h
  ID/g Bladder: 0.897±0.456 ID/g
  ID/g Bone: 2.24±1.062 ID/g
  ID/g Brain: 0.149±0.085 ID/g
  ID/g Heart: 0.231±0.171 ID/g
  ID/g Kidney: 7.836±1.861 ID/g
  ID/g Large intestine: 0.878±0.439 ID/g
  ID/g Liver: 8.693±0.784 ID/g
  ID/g Lung: 1.263±0.253 ID/g
  ID/g Muscle: 0.330±0.194 ID/g
  ID/g Prostate: 0.857±0.091 ID/g
  ID/g Small intestine: 0.400±0.015 ID/g
  ID/g Spleen: 4.61±0.026 ID/g
  ID/g Stomach: 0.112±0.033 ID/g
  ID/g Thyroid: 0.654±0.099 ID/g
[7]; Second h
  ID/g Bladder: 0.979±0.247 ID/g
  ID/g Bone: 1.381±0.609 ID/g
  ID/g Brain: 0.257±0.139 ID/g
  ID/g Heart: 0.404±0.217 ID/g
  ID/g Kidney: 7.37±1.162 ID/g
  ID/g Large intestine: 0.383±0.034 ID/g
  ID/g Liver: 6.767±0.496 ID/g
  ID/g Lung: 2.44±0.216 ID/g
  ID/g Muscle: 0.262±0.023 ID/g
  ID/g Prostate: 0.825±0.110 ID/g
  ID/g Small intestine: 0.563±0.037 ID/g
  ID/g Spleen: 6.76±0.911 ID/g
  ID/g Stomach: 0.091±0.029 ID/g
  ID/g Thyroid: 0.698±0.037 ID/g
[7]; Sixth h
  ID/g Bladder: 0.871±0.578 ID/g
  ID/g Bone: 2.038±1.163 ID/g
  ID/g Brain: 0.132±0.048 ID/g
  ID/g Heart: 0.337±0.054 ID/g
  ID/g Kidney: 8.08±1.784 ID/g
  ID/g Large intestine: 0.973±0.641 ID/g
  ID/g Liver: 9.673±0.457 ID/g
  ID/g Lung: 1.2±0.07 ID/g
  ID/g Muscle: 0.310±0.022 ID/g
  ID/g Prostate: 0.673±0.064 ID/g
  ID/g Small intestine: 0.378±0.193 ID/g
  ID/g Spleen: 8.77±0.645 ID/g
  ID/g Stomach: 0.069±0.023 ID/g
  ID/g Thyroid: 0.684±0.198 ID/g
